In the library only some 2% were active in any assay of this set; here they are far more common.
TRPML3 ag – human mucolipin-3 channel agonism; HEK293 TRPML3-YFP, Fluo-8 calcium fluorescence; 100% = the carbachol control signal; 0.29% of 220,000 active; activation, % at 3 µM;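 active = activation above its plate's cutoff, the mean activation of the plate's test wells plus 3 SD, cut at about 12% in these data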;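 note: 0% = DMSO only wells and 100% = carbachol wells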
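Test system: HEK293 cells stably carrying human TRPML3-YFP; Doses: single dose, 3 µM final nominal compound, 0.3% DMSO final; Schedule: dye loading 1 h 37 °C then 30 min ambient, 125 s read; Technique: Fluo-8 calcium fluorescence; Benchmarks: high control carbachol 87 µM, low control DMSO.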
CRFBP-R2 block – antagonists of CRF-binding protein/CRF-R2 receptor complex; inhibition, % at 11.8 µM; 0.59% of 350,000 active; HEK293 CRF-R2/CRF-BP, CRF-induced calcium fluorescence;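 active = inhibition of the ligand-induced calcium signal above about 50% at the single tested concentration, limit read from the data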
zfTRPN1 agonist – activates the zebrafish TRPN1 channel; HEK293 zebrafish TRPN1-YFP, Fluo-8 calcium fluorescence; 100% = response to 87 µM carbachol; 0.18% of 220,000 active; activation, % at 3 µM;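 active = activation above its plate's cutoff, the mean activation of test wells on that plate plus 3 SD, cut at about 19% in these data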;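 note: 0% = DMSO alone and 100% = 87 µM carbachol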
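Material: zebrafish TRPN1-YFP in HEK293 cells; Doses: single test compound dose, 3 µM nominal, 0.3% DMSO; Timing: dye loading 1 h at 37 °C, then 30 min room temperature; Technique: intracellular calcium fluorescence with Fluo-8; Benchmarks: high carbachol 87 µM, low DMSO alone.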
GPR7 antagonist – human neuropeptides B/W receptor 1 antagonism | 1.1% of 290,000 active | inhibition, % at 4.4 µM | P48145 | GPR7-expressing cells, fluorescence antagonist assay | AID 1861; in the data active = inhibition above about 16%, passing the limit was not always enough;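 note: cells stimulated with the agonist NPW; 0% = agonist with vehicle and 100% = vehicle without agonist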
Target sequence (P48145 whole entry, looked up): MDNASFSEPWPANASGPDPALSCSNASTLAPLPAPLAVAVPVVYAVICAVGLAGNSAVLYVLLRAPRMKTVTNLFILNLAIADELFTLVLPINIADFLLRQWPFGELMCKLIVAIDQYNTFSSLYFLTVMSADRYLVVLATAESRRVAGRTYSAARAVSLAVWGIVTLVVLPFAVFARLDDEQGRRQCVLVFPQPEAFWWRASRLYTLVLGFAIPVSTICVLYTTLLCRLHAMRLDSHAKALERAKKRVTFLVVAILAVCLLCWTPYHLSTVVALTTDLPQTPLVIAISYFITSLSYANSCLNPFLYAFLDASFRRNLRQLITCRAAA
CRFBP-R2 agonist – agonists of human CRF-binding protein/CRF-R2 receptor complex | HEK293 CRF-R2/CRF-BP, calcium dye fluorescence (FLIPR); percent of saturating CRF peptide response | activation, % at 13.2 µM | 0.46% of 350,000 active | AID 588473;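 active = activation of at least 50%, plus an integration ratio under a set limit after plate pattern correction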;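 note: plate controls were neutral control wells without compound for no effect and CRF at EC100 for full effect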
* hit, by the source's call; . = no result shown.

SMILES	TRPML3 ag	CRFBP-R2 block	zfTRPN1 agonist	GPR7 antagonist	CRFBP-R2 agonist
N/C(CN1CCCCC1)=N\S(=O)(=O)c1cc(Cl)cc(Cl)c1	0	113*	1	-4	-2
COc1ccc(NC(=O)CN(C)C(=O)CNC(=O)c2cccs2)cc1	.	-19	.	-2	2
CCN(CC)S(=O)(=O)c1ccc(Cl)c(NC(=O)c2cc(Cl)cc(Cl)c2)c1	0	53*	2	-1	1
O=C1N=c2ccccc2=C1c1sc(=S)n(NC(=O)c2cccc(O)c2)c1O	2	65*	2	-2	-12
CN(CC(=O)Nc1ccccc1Cl)C(=O)c1ccc(-c2cccc(C(F)(F)F)c2)o1	.	-9	.	.	-2
Cc1ccc(C(=O)N/C(=C/c2ccc(-c3ccc([N+](=O)[O-])cc3)o2)C(=O)NCCCN(C)C)cc1	.	-24	.	.	52*
COc1ccc(C(c2nnnn2Cc2ccccc2)N2CCN(c3ccccc3)CC2)cc1 (configuration not stated)	-1	57*	-1	15	-1
O=[N+]([O-])c1ccc(O)c(Nc2ncnc3ccc(Br)cc23)c1	1	66*	1	-13	52*
CC(C)(C)C(=O)c1sc2nc(-c3cccs3)cc(C(F)(F)F)c2c1N	1	-32	1	-4	83*
C=CCn1c(=O)/c(=C/c2cc(OC)c(OC)c(OC)c2)s/c1=C(/C#N)c1nc2ccccc2n1C	1	-48	1	0	62*
C=CCN1C(=O)/C(=C/c2ccc(O)c(OC)c2)S/C1=N/c1nccs1	16*	-68	32*	-10	45
CSc1ccc(/C=C2\C(=N)N3N=C(CC(=O)N4CCOCC4)SC3=NC2=O)cc1	.	7	.	6	-4
Cc1nnsc1C(=O)N1CCCC(Nc2ccc(C(C)C)cc2)C1 (configuration not stated)	.	18	.	-3	-1
N#Cc1cccc(NCC(=O)Nc2ccc3c(c2)OCCO3)c1	1	80*	0	-8	-3
CN(C)S(=O)(=O)c1ccc(N2CCCC2)c(C(=O)NC2CCCCC2)c1	.	-6	.	.	0
Cc1cccc(Sc2ccc([N+](=O)[O-])cn2)c1	0	47	0	7	0
CCCCn1c(=O)[nH]c2nc3cc(N)ccc3nc2c1=O	30*	-298	42*	6	232*
CCOc1ccc(-n2ccc(=O)c(C(=O)O)n2)cc1	.	9	.	-8	-1
N#CC(c1nc2ccccc2nc1N1CCCC1)S(=O)(=O)c1ccccc1 (configuration not stated)	1	-33	3	5	25
O=C(COC(=O)c1n[nH]c(=O)c2ccccc12)Nc1cccc(S(=O)(=O)N2CCOCC2)c1	.	4	.	.	1
C[C@H](CO)N1C[C@H](C)[C@@H](CN(C)Cc2ccncc2)Oc2c(NC(=O)C3CC3)cccc2C1=O	.	2	.	.	-1
COc1cccc2sc(N(CCN(C)C)C(=O)/C=C/c3cccs3)nc12	2	0	3	-5	-1
CC(C)Cc1csc(NC(=O)c2ccc(F)cc2)c1C(=O)O	2	69*	3	3	3
CC(=O)N(C)c1ccc(N=NC2C(=O)N(C(N)=S)N=C2C)cc1 (configuration not stated)	.	51*	.	-12	2
O=C(O)Cc1ccc(C(=O)c2ccccc2)s1	0	-8	-1	8	1
SMILES	TRPML3 ag	CRFBP-R2 block	zfTRPN1 agonist	GPR7 antagonist	CRFBP-R2 agonist
Cc1c(C)c2ccc(O)c(CN3CCN(C)CC3)c2oc1=O	.	-3	.	-7	0
COc1cc(C(=O)NCc2ccccc2Cl)ccc1OCC(=O)N1CCOCC1	.	62*	.	.	1
COc1ccc(NC(=O)c2sc3nc(Cc4ccccc4)cc(C(F)(F)F)c3c2N)cc1OC	1	-36	2	-1	5
CC[C@]1(C(=O)OC)[C@H]2C(=O)N(Cc3ccccc3)C(=O)[C@H]2[C@H]2CN(C)C(=NC)N21	.	6	.	.	0
Cc1ccc(/C=C2/NC(=O)N(c3ccccc3)C2=O)o1	1	-5	2	1	1
O=[N+]([O-])c1ccc(NC(=S)NCc2ccncc2)cc1	3	16	6	-11	2
CC(=O)Nc1ccc2nc3ccccc3nc2c1	1	84*	1	-9	11
Cc1ccc(CN(C(=O)c2ccccc2[N+](=O)[O-])C2CCS(=O)(=O)C2)o1 (configuration not stated)	.	58*	.	-10	2
CC1=C(C(=O)N(C)C)CC(CC(=O)NC2CCCC2)C(=O)N1CCC1=CCCCC1 (configuration not stated)	.	4	.	.	-1
CCOC(=O)Cc1csc(NC(=O)CSc2nnc(-c3ccncc3)o2)n1	1	-222	3	-2	121*
CCOC(=O)c1oc2ccc(OC)cc2c1NC(=O)CN1CCN(C)CC1	0	5	1	-4	1
CCCCCc1ccc(OCCOCCn2c[n+](C)c3ccccc32)c(CCCCC)c1	0	-21	-1	40*	36
Cc1ccc(Nc2c(O)nc[nH]c2=O)cc1	.	73*	.	.	-1
CC1CN(C(=O)CCC(=O)NCc2ccc(Cl)cc2)c2ccccc2S1 (configuration not stated)	.	-31	.	0	-1
Cc1cccc(C)c1N(CC(=O)N1CCOCC1)S(C)(=O)=O	.	-2	.	-15	0
C#CCNC(=O)C1=C[C@H](c2ccc3c(c2)OCO3)[C@@H](CCCO)[C@H](OCC)O1	0	81*	-2	-19	-1
O=C1NC(=S)S/C1=C\c1cccc([N+](=O)[O-])c1	.	55*	.	.	35
Clc1ccc(-c2nnc(CSc3nnc(-c4cccs4)o3)o2)cc1	0	54*	0	-2	0
COc1cccc(CN2CCN(Cc3cc(OC)c(OC)cc3[N+](=O)[O-])CC2)c1	0	64*	0	-10	1
CCn1c(SCC(=O)Nc2ccc3[nH]c(=O)[nH]c3c2)nc2ccccc21	.	25	.	.	-1
CCC1CCCCN1CCCNC(=O)c1ccc(CS(=O)(=O)c2ccccc2C)o1 (configuration not stated)	.	0	.	-8	1
COCCNC(=O)CSc1ccccc1C(=O)NC1CCSc2ccccc21 (configuration not stated)	.	6	.	2	0
CNC(=O)Nc1ccc(Cn2cc(C(F)(F)F)ccc2=O)cc1	0	6	0	-4	1
N#Cc1ccc(NCC(=O)Nc2ccc3c(c2)OCCO3)cc1	0	1	0	1	0
COc1ccc(/C=N/NC(=O)c2[nH]c3ccc(C)cc3c2-c2ccccc2)c(C(=O)O)c1OC	.	-20	.	11	8
CC1=CC(C)(C)N2C(=O)C3(C(C#N)=C(N)Oc4cc(O)ccc43)c3c(C)c(C)cc1c32 (configuration not stated)	1	66*	0	-9	-1
CCOc1ccc(-n2c(SCc3nc(-c4cccs4)no3)nnc2-c2ccncc2)cc1	0	8	-3	18*	0

High-throughput results: PubChem BioAssay, several laboratories
